From PubChem BioAssay
In the library only some 2.4% were active in any assay of this set; here they are far more common.
NRP1-CendR mod: modulators of CendR peptide binding to NRP-1, primary screen, biochemical, fluorescence polarization, uHTS. AID 602438, 2012. FAM-RPARPAR peptide binding to NRP-1. inhibition, % at 25 µM. Neuropilin-1 (Homo sapiens), O14786. actives 0.85% (n = 360,000);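 active = inhibition or corrected inhibition above about 18%, plus a signal ratio from 0.5 to 1.5, limit read from the data, passing the limit was not always enough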
Target sequence (O14786 whole entry, looked up): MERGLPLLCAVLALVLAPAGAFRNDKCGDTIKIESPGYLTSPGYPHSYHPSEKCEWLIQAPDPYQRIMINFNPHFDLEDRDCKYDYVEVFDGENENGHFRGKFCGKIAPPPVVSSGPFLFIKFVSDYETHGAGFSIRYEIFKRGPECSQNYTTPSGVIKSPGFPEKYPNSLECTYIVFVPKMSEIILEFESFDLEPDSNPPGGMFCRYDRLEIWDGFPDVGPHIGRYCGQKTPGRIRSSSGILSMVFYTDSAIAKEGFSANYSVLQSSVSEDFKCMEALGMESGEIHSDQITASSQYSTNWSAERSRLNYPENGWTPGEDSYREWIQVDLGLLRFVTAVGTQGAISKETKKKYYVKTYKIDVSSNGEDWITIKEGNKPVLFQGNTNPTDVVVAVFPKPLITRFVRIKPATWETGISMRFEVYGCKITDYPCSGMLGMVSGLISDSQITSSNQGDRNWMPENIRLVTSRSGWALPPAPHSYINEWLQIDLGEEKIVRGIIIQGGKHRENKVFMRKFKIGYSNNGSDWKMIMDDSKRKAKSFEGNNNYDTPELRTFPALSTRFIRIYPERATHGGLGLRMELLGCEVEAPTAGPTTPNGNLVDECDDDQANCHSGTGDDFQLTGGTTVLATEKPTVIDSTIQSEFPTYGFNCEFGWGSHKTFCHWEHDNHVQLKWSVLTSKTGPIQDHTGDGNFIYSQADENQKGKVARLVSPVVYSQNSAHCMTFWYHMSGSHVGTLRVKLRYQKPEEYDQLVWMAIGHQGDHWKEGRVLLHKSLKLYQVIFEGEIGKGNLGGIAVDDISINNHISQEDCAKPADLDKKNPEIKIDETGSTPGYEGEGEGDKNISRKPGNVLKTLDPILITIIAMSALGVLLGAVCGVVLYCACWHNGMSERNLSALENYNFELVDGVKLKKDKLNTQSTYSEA
SENP1 FRET inh: human SENP1 catalytic domain inhibitors, primary screen, biochemical, FRET, uHTS | recombinant SENP1 catalytic domain, CyPet-SUMO1-YPet FRET cleavage | inhibition, % at 10 µM | actives 0.21% (n = 360,000);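 active = inhibition at least 30% at 10 µM, raw YFP signal under a set limit, fluorescence ratio 0.5 to 1.5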
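Test system: human SENP1 catalytic domain; medium: Tris pH 8 buffer plus EDTA, NaCl, BME, BSA, NP40, catalase; incubation: 50 min reaction at room temperature; technique: FRET, CFP and YFP emission; controls: no-enzyme low control and enzyme-plus-DMSO high control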
DAGLB inhibitor: DAGLB lipase inhibitors, primary screen, biochemical, fluorescence, HTS; HEK293T DAGLB membrane lysate, EnzChek fluorogenic substrate; actives 0.059% (n = 340,000); Diacylglycerol lipase-beta (Homo sapiens), Q8NCG7; inhibition, % at 5.17 µM; in the data active = inhibition above about 34%
MIN6 prolif: inducers of MIN6 beta-cell proliferation, primary screen, ATP luminescence, uHTS; proliferation, % at 10 µM; AID 2380, 2010; MIN6 cells proliferation, ATPlite luminescence, 48 h; cells starved in 0.2% serum; 100% = growth in 10% serum; actives 0.29% (n = 330,000);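 active = compounds whose signal lies at least 3.5 SD above the mean of all wells on their plate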
Myeloid diff 2: induction of myeloid progenitor differentiation, primary screen, cell-based, flow cytometry, MLPCN library; ER-HoxA9 myeloid progenitors, lysozyme-GFP differentiation; calls only at 10 µM; actives 1% (n = 360,000); AID 624256, 2012;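 active = normalized GFP-positive differentiation at or above the plate's own cutoff, the solvent-only control mean plus 3 SD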;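 note: cells exposed to compound for four days before flow analysis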
MT1-MMP act inh: blockers of MT1-MMP proenzyme processing, primary screen, HT1080 RFP-PRO-GFP cells, GFP/RFP fluorescence; Matrix metalloproteinase-14 (Homo sapiens), P50281; GFP/RFP ratio fluorescence, overnight; percent of plate control window, DMSO zero; GFP/RFP ratio change, % at 20 µM; actives 0.061% (n = 360,000);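 active = GFP/RFP ratio change of at least 30% with cell ATP level not reduced by more than half and red fluorescence within 50% of control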
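Assay system – RFP-PRO-GFP reporter HT1080 cells · Compound dosing – single dose of 20 µM compound, 1% DMSO final · Incubation – overnight compound exposure at 37 °C · Measure – GFP/RFP fluorescence ratio · Benchmarks – DMSO wells and RFP-L50D-GFP cells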
Myeloid diff CP1: inducers of myeloid progenitor differentiation, confirmation, cell-based, GFP/Mac1 flow cytometry, cherry pick 01 | shares compounds with Myeloid diff 2 | ER-HoxA9 myeloid progenitors, GFP/Mac1 double-positive flow | calls only | actives 2% (n = 2,300);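 active = share of green or green-and-red cells above 9 and 9% in run 1 or 4 and 3% in run 2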
GFP autofluor: flagged as fluorescent in myeloid differentiation counter-screen; ER-HoxA9 myeloid progenitors, no estrogen, GFP autofluorescence flow cytometry; vehicle wells 0%, positive control 100%; actives 7.4% (n = 2,300); fluorescence response, % (test concentration not listed); shares compounds with Myeloid diff 2;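 active = over 5% cells positive for green fluorescent reporter, or over 2% positive for both it and APC stain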
Of the large screens only hits and unclear results are named; the others gave an inactive call (follow-up assays come after a bar, where shown).

Cc1ccc(NS(=O)(=O)c2ccc(NC(=O)[C@@H]3CCCC[C@@H]3C(=O)O)cc2)c(C)c1	none
COc1ccc([C@H]2[C@@H]3C=CCC[C@@]3(C)C(=O)N2Cc2ccccc2)cc1Cl	none | Myeloid diff CP1 inactive | GFP autofluor inactive
N#CCC(CNc1ncc(C(F)(F)F)cc1Cl)OC(=O)c1cccc([N+](=O)[O-])c1 (stereo unspecified)	none | Myeloid diff CP1 inactive | GFP autofluor inactive
CCNC(=S)NNC(=O)c1cc(C)on1	none
C[C@H](O)[C@@H]1CN2CCc3c([nH]c4ccccc34)[C@@H]2C[C@@H]1N(C)C(=S)NCCc1ccccc1	Myeloid diff 2 active (no result: DAGLB inhibitor, MIN6 prolif) | Myeloid diff CP1 inactive | GFP autofluor inactive
CO/N=C(\CS(=O)(=O)Cc1ccc(OC)cc1)c1ccc(Cl)cc1	none | Myeloid diff CP1 inactive | GFP autofluor inactive
COc1cccc(CNC(=O)CN(C)S(=O)(=O)c2cnc[nH]2)c1	Myeloid diff 2 active | Myeloid diff CP1 inactive | GFP autofluor inactive
O=C(c1cc(-c2ccc(O)cc2)on1)N1CCc2ccccc2C1	none
COc1cccc(OC)c1C(=O)Nc1nc2ccc(S(C)(=O)=O)cc2s1	Myeloid diff 2 active | Myeloid diff CP1 inactive | GFP autofluor inactive
COC(=O)CNC(=O)COc1ccccc1	Myeloid diff 2 active | Myeloid diff CP1 inactive | GFP autofluor inactive
O=c1c2c(nc3n1CCCCC3)-c1ccccc1CC21CCCCC1	none | Myeloid diff CP1 inactive | GFP autofluor inactive
O=C(CNC(=O)c1ccc(Oc2ccccc2)cc1)OC1CCCCC1=O (stereo unspecified)	Myeloid diff 2 active | Myeloid diff CP1 inactive | GFP autofluor inactive
Cc1ccc(S(=O)(=O)N(C)C[C@H]2Oc3c(NC(=O)Nc4cccc5ccccc45)cccc3C(=O)N([C@@H](C)CO)C[C@@H]2C)cc1	none | Myeloid diff CP1 inactive | GFP autofluor inactive
O=C(CCN1C(=O)c2ccccc2S1(=O)=O)Nc1ccc2c(c1)OCCO2	none (no result: MT1-MMP act inh) | Myeloid diff CP1 inactive | GFP autofluor inactive
NNC(=O)c1ccc(CSc2nc3ccccc3[nH]2)cc1	none | Myeloid diff CP1 inactive | GFP autofluor inactive
CCn1c(COc2ccccc2C)nnc1SCC(=O)Nc1cc(C)on1	Myeloid diff 2 active | Myeloid diff CP1 inactive | GFP autofluor inactive
COc1ccc(N(CC(=O)Nc2cc(OC)ccc2OC)S(C)(=O)=O)cc1	none | Myeloid diff CP1 inactive | GFP autofluor inactive
COc1ccc2nc(C)cc(SCC(=O)NNC(=O)COc3ccc(C)cc3)c2c1	none | Myeloid diff CP1 inactive | GFP autofluor inactive
O=[N+]([O-])c1ccc(N/N=C\c2ccccc2OCc2ccccc2)cc1	Myeloid diff 2 active | Myeloid diff CP1 inactive | GFP autofluor inactive
Cc1nn(-c2ccc(F)cc2)c(N)c1C1(O)C(=O)Nc2ccccc21 (stereo unspecified)	none
CCN(CC)c1ncnc2c1ncn2[C@H]1CN(CCOC)C[C@@H](CO)O1	none (no result: DAGLB inhibitor, MIN6 prolif)
CCCCn1nc(NC(=O)COC)c2cc3cc(OC)ccc3nc21	none | Myeloid diff CP1 inactive | GFP autofluor inactive
OC[C@@H]1CN(Cc2ccccc2)C[C@H](n2cnc3c(N4CCOCC4)ncnc32)O1	none (no result: DAGLB inhibitor, MIN6 prolif)
COc1ccc(-c2cnc3c(c2)C(=O)N([C@H](C)CO)C[C@H](C)[C@H](CN(C)C(=O)Cc2cccnc2)O3)cc1	none (no result: MIN6 prolif)
CC1=CC(C)(C)N(C(=O)CCl)c2cc(C)ccc21	none | Myeloid diff CP1 inactive | GFP autofluor inactive
Nc1sc(-c2ccccc2)cc1C(=O)N1CCNCC1	none (no result: DAGLB inhibitor, MIN6 prolif)
COc1ccccc1[N+](=O)[O-]	none
CCC(=O)Nc1ccc(/C(C)=N\NS(=O)(=O)c2ccc(C)cc2)cc1	Myeloid diff 2 active | Myeloid diff CP1 inactive | GFP autofluor inactive
O=C1COc2ccc3ccccc3c21	none | Myeloid diff CP1 inactive | GFP autofluor inactive
CCOc1ccc(N2CC(C(=O)Nc3ccc(S(=O)(=O)NCC4CCCO4)cc3)CC2=O)cc1 (stereo unspecified)	none
C[C@H](O)[C@@H]1CN2CCc3c([nH]c4ccccc34)[C@@H]2C[C@@H]1N(C)C(=O)Nc1cccc2ccccc12	none (no result: DAGLB inhibitor, MIN6 prolif) | Myeloid diff CP1 inactive | GFP autofluor inactive
COc1ccc(F)cc1S(=O)(=O)n1nnc2ccccc21	none | Myeloid diff CP1 inactive | GFP autofluor inactive
COc1cc(/C=C2\C(=O)N(c3ccc(NC(C)=O)cc3)N=C2c2ccccc2)ccc1O	none
Cc1ccc(C(=O)NC(=S)c2c(C)cc3ccccn23)cc1	Myeloid diff 2 active (no result: MIN6 prolif) | Myeloid diff CP1 inactive | GFP autofluor 11.0
C=CCNC(=O)c1onc(CSc2cc(C)cc(C)c2)c1C(=O)O	none
Cc1cc(NC(=O)c2noc3c2CCCC3)n(-c2ccccc2)n1	Myeloid diff 2 active | Myeloid diff CP1 inactive | GFP autofluor inactive
Cc1ccc(NC2=Nc3ccccc3CS2)cc1	none
CCOc1ccc(NC(=O)Cn2cc(C(=O)C3CC3)c3ccccc32)cc1	none
Cn1nc(-c2ccc(Cl)cc2)c2cc(C(=O)NCCN3CCOCC3)sc21	none
O=C(NNC(=O)c1cc(Br)c(Br)s1)c1ccncc1	none
C#CCOCCOCCOCCNc1nc(N2CCN(C(=O)[C@H]([C@@H](C)O)n3cc(CCCCN)nn3)CC2)nc(N2CCN(C(=O)[C@H]([C@@H](C)CC)n3cc(CCCCN)nn3)CC2)n1	none
COc1ccc(OC)c2c(C)cc(C)nc12	none
CC(=O)c1c(Cl)nc2cccc3c2c1-c1ccccc1C3=O	none | Myeloid diff CP1 inactive | GFP autofluor inactive
CCOC1OC(=O)C(Cl)=C1Nc1ccc(C)cc1C (stereo unspecified)	none
CC(=O)c1ccc(S(=O)(=O)Nc2ccccc2C(=O)NC2CC2)cc1	none
O=c1oc2ccccc2c(Nc2ccccc2O)c1[N+](=O)[O-]	Myeloid diff 2 active | Myeloid diff CP1 inactive | GFP autofluor inactive
Cc1ccc(NC(=O)CSc2nc3c(c(=O)[nH]2)CCC3)c(C)c1	none
CCO[C@H]1OC(C(=O)O)=C[C@@H](c2ccccc2)[C@@H]1CCCO	none | Myeloid diff CP1 inactive | GFP autofluor inactive
Cc1ccc(C)c(NC(=O)CS(=O)(=O)c2cn(C)c3ccccc23)c1	none | Myeloid diff CP1 inactive | GFP autofluor inactive
